ChEMBL document CHEMBL5303300, “EUbOPEN Chemogenomics Library - Multiplex” (2023)
Several values for one entry are separate records, joined by “and”; a condition that tells them apart may be missing. Identical values can stand only once.

Tested on: HEK-293T
Experiment: Multiplex assay against HEK293T
Type: toxicity, cell-based
Details: human, number of replicates 2
Summary of the method: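 Cells stained live at seeding with Hoechst33342, BioTracker Green Microtubule Cytoskeleton Dye, MitoTracker Red and Annexin V Alexa Fluor 680 were imaged on a CQ1 microscope at 37°C and 5% CO2 after compound addition. Their classification by CellPathfinder machine-learning gating ran from Hoechst high-intensity objects versus normal cells, to healthy, pyknosed or fragmented nuclei among normal cells, to mitotic or apoptotic among pyknosed cells. Tubulin, mitochondrial-mass and membrane-permeability phenotypes are per cents of healthy-nucleus cells.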

[1] = 12 h, 1 µM, compound concentration 1 uM
[2] = 12 h, 10 µM, compound concentration 10 uM
[3] = 24 h, 1 µM, compound concentration 1 uM
[4] = 24 h, 10 µM, compound concentration 10 uM
[5] = 48 h, 1 µM, compound concentration 1 uM
[6] = 48 h, 10 µM, compound concentration 10 uM

CCCCOc1c(C(=O)c2c(F)cc(C)cc2F)c[nH]c2nncc1-2
Population Apoptotic (%) [1]: 54% and 43%
Population Fragmented Nuclei (%) [1]: 3% and 2%
Population Healthy Nuclei (%) [1]: 87% and 86%
Population Hoechst High Intensity Objects (%) [1]: 7% and 6%
Population Membrane Permeable-Phenotype (%) [1]: 3% and 4%
Population Mitochondria Different-Phenotype (%) [1]: 11% and 7%
Population Mitotic Cells (%) [1]: 45% and 56%
Population Normal (%) [1]: 92% and 93%
Population Pyknosed Nuclei (%) [1]: 9% and 11%
Population Tubulin-Different-Phenotype (%) [1]: 58% and 46%
Total Cell Count [1]: 782 and 748
Population Apoptotic (%) [2]: 50% and 64%
Population Fragmented Nuclei (%) [2]: 3%
Population Healthy Nuclei (%) [2]: 85% and 81%
Population Hoechst High Intensity Objects (%) [2]: 10% and 11%
Population Membrane Permeable-Phenotype (%) [2]: 7% and 4%
Population Mitochondria Different-Phenotype (%) [2]: 17%
Population Mitotic Cells (%) [2]: 50% and 35%
Population Normal (%) [2]: 89% and 88%
Population Pyknosed Nuclei (%) [2]: 11% and 14%
Population Tubulin-Different-Phenotype (%) [2]: 77% and 74%
Total Cell Count [2]: 766 and 710
Population Apoptotic (%) [3]: 34% and 50%
Population Fragmented Nuclei (%) [3]: 7% and 5%
Population Healthy Nuclei (%) [3]: 85%
Population Hoechst High Intensity Objects (%) [3]: 10% and 11%
Population Membrane Permeable-Phenotype (%) [3]: 1% and 3%
Population Mitochondria Different-Phenotype (%) [3]: 4% and 5%
Population Mitotic Cells (%) [3]: 65% and 50%
Population Normal (%) [3]: 89% and 88%
Population Pyknosed Nuclei (%) [3]: 7% and 8%
Population Tubulin-Different-Phenotype (%) [3]: 32% and 46%
Total Cell Count [3]: 1018 and 1015
Population Apoptotic (%) [4]: 59% and 67%
Population Fragmented Nuclei (%) [4]: 5%
Population Healthy Nuclei (%) [4]: 82% and 83%
Population Hoechst High Intensity Objects (%) [4]: 9% and 10%
Population Membrane Permeable-Phenotype (%) [4]: 3% and 2%
Population Mitochondria Different-Phenotype (%) [4]: 5%
Population Mitotic Cells (%) [4]: 40% and 32%
Population Normal (%) [4]: 90% and 89%
Population Pyknosed Nuclei (%) [4]: 11%
Population Tubulin-Different-Phenotype (%) [4]: 57% and 52%
Total Cell Count [4]: 954 and 851
Population Fragmented Nuclei (%) [5]: 17% and 10%
Population Healthy Nuclei (%) [5]: 79% and 86%
Population Hoechst High Intensity Objects (%) [5]: 16%
Population Membrane Permeable-Phenotype (%) [5]: 4% and 2%
Population Mitochondria Different-Phenotype (%) [5]: 1% and 2%
Population Mitotic Cells (%) [5]: 88% and 65%
Population Normal (%) [5]: 83%
Population Pyknosed Nuclei (%) [5]: 2% and 3%
Population Tubulin-Different-Phenotype (%) [5]: 24% and 36%
Total Cell Count [5]: 1720 and 1259
Population Apoptotic (%) [6]: 41% and 63%
Population Fragmented Nuclei (%) [6]: 13% and 10%
Population Healthy Nuclei (%) [6]: 82% and 86%
Population Hoechst High Intensity Objects (%) [6]: 12%
Population Membrane Permeable-Phenotype (%) [6]: 4% and 1%
Population Mitochondria Different-Phenotype (%) [6]: 4% and 5%
Population Mitotic Cells (%) [6]: 58% and 36%
Population Normal (%) [6]: 87%
Population Pyknosed Nuclei (%) [6]: 3% and 2%
Population Tubulin-Different-Phenotype (%) [6]: 46% and 47%
Total Cell Count [6]: 1114 and 939

CN(C)[C@H]1CC[C@H](Nc2ncc3ncnc(Nc4ccc(F)c(Cl)c4)c3n2)CC1
Population Apoptotic (%) [1]: 46% and 50%
Population Fragmented Nuclei (%) [1]: 4% and 5%
Population Healthy Nuclei (%) [1]: 88% and 87%
Population Hoechst High Intensity Objects (%) [1]: 9% and 10%
Population Membrane Permeable-Phenotype (%) [1]: 2% and 1%
Population Mitochondria Different-Phenotype (%) [1]: 14% and 10%
Population Mitotic Cells (%) [1]: 53% and 50%
Population Normal (%) [1]: 90% and 89%
Population Pyknosed Nuclei (%) [1]: 7%
Population Tubulin-Different-Phenotype (%) [1]: 45% and 36%
Total Cell Count [1]: 608 and 681
Population Apoptotic (%) [2]: 30% and 17%
Population Fragmented Nuclei (%) [2]: 6% and 7%
Population Healthy Nuclei (%) [2]: 82% and 79%
Population Hoechst High Intensity Objects (%) [2]: 47% and 50%
Population Membrane Permeable-Phenotype (%) [2]: 3% and 4%
Population Mitochondria Different-Phenotype (%) [2]: 6% and 5%
Population Mitotic Cells (%) [2]: 69% and 82%
Population Normal (%) [2]: 52% and 49%
Population Pyknosed Nuclei (%) [2]: 10% and 13%
Population Tubulin-Different-Phenotype (%) [2]: 33% and 29%
Total Cell Count [2]: 768 and 714
Population Apoptotic (%) [3]: 40% and 51%
Population Fragmented Nuclei (%) [3]: 7% and 8%
Population Healthy Nuclei (%) [3]: 87% and 88%
Population Hoechst High Intensity Objects (%) [3]: 10% and 11%
Population Membrane Permeable-Phenotype (%) [3]: 2% and 1%
Population Mitochondria Different-Phenotype (%) [3]: 4% and 3%
Population Mitotic Cells (%) [3]: 60% and 48%
Population Normal (%) [3]: 89% and 88%
Population Pyknosed Nuclei (%) [3]: 4% and 2%
Population Tubulin-Different-Phenotype (%) [3]: 21% and 22%
Total Cell Count [3]: 1021 and 1110
Population Apoptotic (%) [4]: 17% and 13%
Population Fragmented Nuclei (%) [4]: 8% and 9%
Population Healthy Nuclei (%) [4]: 82% and 77%
Population Hoechst High Intensity Objects (%) [4]: 44% and 49%
Population Membrane Permeable-Phenotype (%) [4]: 2%
Population Mitochondria Different-Phenotype (%) [4]: 2% and 4%
Population Mitotic Cells (%) [4]: 82% and 86%
Population Normal (%) [4]: 55% and 50%
Population Pyknosed Nuclei (%) [4]: 8% and 13%
Population Tubulin-Different-Phenotype (%) [4]: 24% and 21%
Total Cell Count [4]: 1161 and 1002
Population Apoptotic (%) [5]: 17% and 35%
Population Fragmented Nuclei (%) [5]: 23% and 21%
Population Healthy Nuclei (%) [5]: 74% and 76%
Population Hoechst High Intensity Objects (%) [5]: 12% and 15%
Population Membrane Permeable-Phenotype (%) [5]: 4% and 3%
Population Mitochondria Different-Phenotype (%) [5]: 0%
Population Mitotic Cells (%) [5]: 82% and 64%
Population Normal (%) [5]: 87% and 84%
Population Pyknosed Nuclei (%) [5]: 2% and 1%
Population Tubulin-Different-Phenotype (%) [5]: 9% and 13%
Total Cell Count [5]: 2456 and 2598
Population Apoptotic (%) [6]: 24% and 15%
Population Fragmented Nuclei (%) [6]: 22% and 17%
Population Healthy Nuclei (%) [6]: 74%
Population Hoechst High Intensity Objects (%) [6]: 36% and 42%
Population Membrane Permeable-Phenotype (%) [6]: 3%
Population Mitochondria Different-Phenotype (%) [6]: 0%
Population Mitotic Cells (%) [6]: 75% and 84%
Population Normal (%) [6]: 63% and 57%
Population Pyknosed Nuclei (%) [6]: 3% and 7%
Population Tubulin-Different-Phenotype (%) [6]: 14% and 15%
Total Cell Count [6]: 2410 and 1820
